The text below walks through data of ChEMBL document CHEMBL6115035 (J Med Chem, 2025).

In assay [1] the test system is VCaP. Nature of the assay: Antiproliferative activity against human VCaP cells measured after 5 days by Cell Titer-Glo assay. Format: functional, cell-based. As to conditions: 120 h. The gist of the method: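 Cells were seeded and incubated overnight at 37 °C, 5% CO2. Serial compound dilutions were then added. Viability was read by CellTiter-Glo luminescence after 5 days, and IC50 was obtained by curve fitting.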
In general terms: In ATP-based viability assays light output follows the ATP content of the culture.

Assay [2] concerns the target Cyclin-dependent kinase 13 (Homo sapiens) (UniProt Q14004). Nature of the assay: Binding affinity to CDK13 in human VCaP cells incubated for 4 hrs by streptavidin-biotin pull down assay. The format is cell-based. The procedure, abridged: (§1)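 VCaP cells were treated with a biotinylated probe for 4 h and lysed in RIPA buffer. Lysate was incubated with streptavidin beads overnight at 4 °C. Beads were washed three times with PBST (0.1% Tween) and eluted in 2X SDS loading buffer. Proteins were separated by SDS-PAGE.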

The target in assay [3] is Cyclin-dependent kinase 12 (Homo sapiens) (UniProt Q9NYV4). Nature of the assay: Binding affinity to CDK12 in human VCaP cells incubated for 4 hrs by streptavidin-biotin pull down assay. Format: cell-based. The gist of the method:
as §1

Assay [4] relates to VCaP. Nature of the assay: Antiproliferative activity against human VCaP cells assessed as irreversible cell growth inhibition pretreated for 6 hrs followed by compound washout and subsequent addition of compound-free medium measured after 5 days by Cell Titer-Glo assay. The format is functional, cell-based. The procedure, abridged: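 VCaP cells (DMEM GlutaMAX, 10% FBS) were exposed to compound for 6 h. The compound was then removed and cells were grown in compound-free medium for 5 days before the viability read-out.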

For a further assay, the target named is CDK8/Cyclin C (Homo sapiens, UniProt P49336). Nature of the assay: Inhibition of CDK8/Cyclin C (unknown origin) by ADP-Glo kinase assay. Format: protein-complex assay.
Assay [5] relates to VCaP. Nature of the assay: Downregulation of RAD51 expression in human VCaP cells at 10 to 300 nM pretreated for 2 hrs followed by compound washout measured after 12 hrs by Western blot analysis. The format is functional, cell-based. As to conditions: dose 10-300 nM. Background: Immunoblotting shows a protein as a band on a membrane.
In the next assay the target is CDK7/Cyclin H/MNAT1 (Homo sapiens, UniProt P50613). Nature of the assay: Inhibition of CDK7/cyclin H/MAT1 (unknown origin) by ADP-Glo kinase assay. Format: protein-complex assay.
The subject of assay [6] is VCaP. Nature of the assay: Upregulation of c-PARP expression in human VCaP cells at 10 to 300 nM pretreated for 2 hrs followed by compound washout measured after 12 hrs by Western blot analysis. The format is functional, cell-based. As to conditions: dose 10-300 nM. The procedure, abridged: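 VCaP cells were grown in DMEM GlutaMAX with 10% FBS and P/S. After treatment they were washed with cold PBS and lysed in RIPA with protease inhibitors. Equal protein was run on 4–12% Bis-Tris SDS-PAGE, transferred to nitrocellulose, and probed for cleaved PARP with α-tubulin as loading control. Detection used HRP secondary antibodies.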

The target in another assay is CDK9/cyclin T1 (Homo sapiens, UniProt P50750). Nature of the assay: Inhibition of CDK9/Cyclin T1 (unknown origin) by ADP-Glo kinase assay. Format: protein-complex assay. A general note: In ADP-Glo the light output rises with the ADP produced.
CDK9/cyclin T1, sequence (O60563 whole entry): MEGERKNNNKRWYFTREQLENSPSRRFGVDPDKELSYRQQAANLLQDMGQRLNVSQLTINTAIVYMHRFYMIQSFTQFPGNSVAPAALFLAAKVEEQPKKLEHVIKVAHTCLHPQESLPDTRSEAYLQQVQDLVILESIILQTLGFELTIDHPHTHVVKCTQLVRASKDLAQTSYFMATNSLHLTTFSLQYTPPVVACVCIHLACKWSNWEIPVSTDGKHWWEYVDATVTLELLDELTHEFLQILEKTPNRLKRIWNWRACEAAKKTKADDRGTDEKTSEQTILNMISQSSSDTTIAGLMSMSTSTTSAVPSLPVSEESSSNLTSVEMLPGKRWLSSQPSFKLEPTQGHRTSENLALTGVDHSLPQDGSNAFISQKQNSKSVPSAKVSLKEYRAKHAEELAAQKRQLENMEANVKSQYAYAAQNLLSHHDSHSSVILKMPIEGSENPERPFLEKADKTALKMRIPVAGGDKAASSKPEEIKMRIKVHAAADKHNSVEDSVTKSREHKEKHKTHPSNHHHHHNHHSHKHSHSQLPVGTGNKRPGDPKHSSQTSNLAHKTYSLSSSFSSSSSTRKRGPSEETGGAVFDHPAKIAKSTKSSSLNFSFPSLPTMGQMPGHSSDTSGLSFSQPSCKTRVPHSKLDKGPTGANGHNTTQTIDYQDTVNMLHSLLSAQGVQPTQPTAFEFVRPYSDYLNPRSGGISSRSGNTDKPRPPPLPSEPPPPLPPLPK
CDK9/cyclin T1, sequence (P50750 whole entry): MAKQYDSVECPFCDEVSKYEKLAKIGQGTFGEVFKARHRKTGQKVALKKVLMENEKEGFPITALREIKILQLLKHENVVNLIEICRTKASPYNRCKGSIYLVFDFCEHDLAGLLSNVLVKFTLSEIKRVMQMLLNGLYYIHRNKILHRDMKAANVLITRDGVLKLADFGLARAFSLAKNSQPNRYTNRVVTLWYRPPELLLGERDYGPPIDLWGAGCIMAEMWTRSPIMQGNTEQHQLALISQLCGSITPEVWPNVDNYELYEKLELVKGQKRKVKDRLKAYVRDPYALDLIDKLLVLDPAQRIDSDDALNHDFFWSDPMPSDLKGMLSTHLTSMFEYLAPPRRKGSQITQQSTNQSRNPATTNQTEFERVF
Assay [7] deals with Cyclin-C/Cyclin-dependent kinase 19 (Homo sapiens, UniProt Q9BWU1). Nature of the assay: Inhibition of CDK19/Cyclin C (unknown origin) by ADP-Glo kinase assay. The format is protein-complex assay.
Assay [8] addresses Cyclin-Y/Cyclin-dependent kinase 16 (Homo sapiens, UniProt Q00536). Nature of the assay: Inhibition of CDK16/cyclin Y (unknown origin) by ADP-Glo kinase assay. Format: protein-complex assay.
The target of another assay is CDK1/Cyclin A (Homo sapiens, UniProt P06493). Nature of the assay: Inhibition of CDK1/Cyclin A2 (unknown origin) by ADP-Glo kinase assay. Format: protein-complex assay. The procedure, abridged: (§2)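 Kinase inhibition was measured by ADP-Glo assay. IC50 values are means of three independent experiments.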
CDK1/Cyclin A, sequence (P06493 whole entry): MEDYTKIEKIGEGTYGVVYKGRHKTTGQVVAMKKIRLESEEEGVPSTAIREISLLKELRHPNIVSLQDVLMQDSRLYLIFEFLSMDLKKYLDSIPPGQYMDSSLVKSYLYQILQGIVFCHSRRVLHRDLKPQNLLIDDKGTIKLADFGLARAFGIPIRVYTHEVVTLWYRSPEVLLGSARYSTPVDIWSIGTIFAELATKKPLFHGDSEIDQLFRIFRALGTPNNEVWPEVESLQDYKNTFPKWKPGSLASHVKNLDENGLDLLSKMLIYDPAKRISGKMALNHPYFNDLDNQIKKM
CDK1/Cyclin A, sequence (P20248 whole entry, further chain): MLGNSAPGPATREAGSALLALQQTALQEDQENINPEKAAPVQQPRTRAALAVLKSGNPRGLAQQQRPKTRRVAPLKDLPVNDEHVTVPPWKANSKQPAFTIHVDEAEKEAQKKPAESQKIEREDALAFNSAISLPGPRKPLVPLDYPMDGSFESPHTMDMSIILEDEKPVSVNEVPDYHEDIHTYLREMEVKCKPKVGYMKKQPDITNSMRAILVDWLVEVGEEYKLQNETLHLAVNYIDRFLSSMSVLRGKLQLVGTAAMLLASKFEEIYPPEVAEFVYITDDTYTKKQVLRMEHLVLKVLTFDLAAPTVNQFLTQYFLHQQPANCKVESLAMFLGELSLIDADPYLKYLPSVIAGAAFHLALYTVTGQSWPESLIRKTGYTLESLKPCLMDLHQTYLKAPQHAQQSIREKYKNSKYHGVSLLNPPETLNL
The target of another assay is CDK9/Cyclin K (Homo sapiens, UniProt P50750). Nature of the assay: Inhibition of CDK9/Cyclin K (unknown origin) by ADP-Glo kinase assay. Format: protein-complex assay.
The target of a further assay is CDK6/cyclin D1 (Homo sapiens, UniProt Q00534). Nature of the assay: Inhibition of CDK6/cyclin D1 (unknown origin) by ADP-Glo kinase assay. The format is protein-complex assay.
In assay [9] the target is T1, Cyclin-dependent kinase 5/CDK5 activator 1 (Homo sapiens, UniProt Q00535). Nature of the assay: Inhibition of CDK5/p25NCK (unknown origin) by ADP-Glo kinase assay. Format: protein-complex assay.
T1 sequence (Q00535 whole entry): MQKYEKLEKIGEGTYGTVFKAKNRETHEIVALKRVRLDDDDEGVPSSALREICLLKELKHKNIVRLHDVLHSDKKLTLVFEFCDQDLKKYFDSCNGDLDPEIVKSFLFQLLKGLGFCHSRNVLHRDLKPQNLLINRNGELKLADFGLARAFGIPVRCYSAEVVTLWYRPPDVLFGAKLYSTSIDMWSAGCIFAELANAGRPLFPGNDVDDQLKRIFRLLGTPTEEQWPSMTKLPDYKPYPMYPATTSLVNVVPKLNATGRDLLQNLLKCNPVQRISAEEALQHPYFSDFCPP
T1 sequence (Q15078 whole entry, further chain): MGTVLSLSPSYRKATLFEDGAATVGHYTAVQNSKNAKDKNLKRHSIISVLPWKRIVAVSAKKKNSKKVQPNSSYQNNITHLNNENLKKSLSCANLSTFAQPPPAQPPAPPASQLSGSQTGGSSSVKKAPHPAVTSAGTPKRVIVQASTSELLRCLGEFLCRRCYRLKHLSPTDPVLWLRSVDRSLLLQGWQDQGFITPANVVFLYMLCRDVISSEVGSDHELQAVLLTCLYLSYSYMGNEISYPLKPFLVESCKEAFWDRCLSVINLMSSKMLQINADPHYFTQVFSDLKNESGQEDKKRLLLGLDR
The target of assay [10] is T1, Cyclin-dependent kinase 5/CDK5 activator 1. Nature of the assay: Inhibition of CDK5/p35NCK (unknown origin) by ADP-Glo kinase assay. Format: protein-complex assay.
Assay [11] has as its target Cyclin-dependent kinase 4/cyclin D1 (Homo sapiens, UniProt P11802). Nature of the assay: Inhibition of CDK4/Cyclin D1 (unknown origin) by ADP-Glo kinase assay. Format: protein-complex assay.
In another assay the target is CDK1/Cyclin E (Homo sapiens, UniProt P06493). Nature of the assay: Inhibition of CDK1/Cyclin E1 (unknown origin) by ADP-Glo kinase assay. The format is protein-complex assay. The procedure, abridged: as §2
CDK1/Cyclin E, sequence (P06493 whole entry): as the sequence (P06493 whole entry) above
CDK1/Cyclin E, sequence (P24864 whole entry, further chain): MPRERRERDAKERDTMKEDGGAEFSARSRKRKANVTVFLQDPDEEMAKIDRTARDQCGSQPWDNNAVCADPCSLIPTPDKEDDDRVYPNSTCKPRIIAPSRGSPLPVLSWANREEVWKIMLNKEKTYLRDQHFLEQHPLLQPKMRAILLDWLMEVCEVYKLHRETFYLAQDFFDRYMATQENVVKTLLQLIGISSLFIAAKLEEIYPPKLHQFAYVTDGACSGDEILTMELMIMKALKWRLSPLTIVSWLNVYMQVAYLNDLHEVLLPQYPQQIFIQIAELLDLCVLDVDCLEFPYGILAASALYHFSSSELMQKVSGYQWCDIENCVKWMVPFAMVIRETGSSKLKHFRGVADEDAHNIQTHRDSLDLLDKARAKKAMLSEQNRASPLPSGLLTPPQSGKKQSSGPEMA
The test system of assay [12] is VCaP. Nature of the assay: Antitumor activity against human VCaP cells xenografted in mouse assessed as reduction in tumor growth at 0.5 to 1.5 mg/kg, ip treated for 27 days. Format: functional, organism-based. The following applies: dose 0.5-1.5 mg/kg, time 27.0 day. The gist of the method:
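VCaP CRPC cells (5×10^6) were injected […] NSG or CB17SCID mice. Dosing began at tumours of ~200–400 mm3: 0.5 or 1.5 mg/kg i.p. for 27 days. Vehicle was 20% PEG400, 6% Cremophor EL, 74% PBS. Tumours were collected at the end for Western blot.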

The source made the active and inactive calls. The rule behind the calls is not given here.

Cyclin-Y/Cyclin-dependent kinase 16, sequence (Q00536 whole entry): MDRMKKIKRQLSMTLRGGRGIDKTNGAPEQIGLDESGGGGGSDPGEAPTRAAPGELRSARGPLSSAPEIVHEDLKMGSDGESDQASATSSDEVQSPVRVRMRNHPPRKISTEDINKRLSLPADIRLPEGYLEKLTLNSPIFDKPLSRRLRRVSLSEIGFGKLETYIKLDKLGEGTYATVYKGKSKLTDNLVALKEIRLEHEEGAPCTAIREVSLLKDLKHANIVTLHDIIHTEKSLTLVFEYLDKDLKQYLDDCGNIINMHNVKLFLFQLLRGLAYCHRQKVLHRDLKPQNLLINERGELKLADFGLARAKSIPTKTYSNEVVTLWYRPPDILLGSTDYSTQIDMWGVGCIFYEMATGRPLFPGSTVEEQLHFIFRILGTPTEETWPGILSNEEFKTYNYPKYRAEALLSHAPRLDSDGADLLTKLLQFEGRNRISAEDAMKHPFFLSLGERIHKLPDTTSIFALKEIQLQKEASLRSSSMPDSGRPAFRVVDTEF
Cyclin-Y/Cyclin-dependent kinase 16, sequence (Q8ND76 whole entry, further chain): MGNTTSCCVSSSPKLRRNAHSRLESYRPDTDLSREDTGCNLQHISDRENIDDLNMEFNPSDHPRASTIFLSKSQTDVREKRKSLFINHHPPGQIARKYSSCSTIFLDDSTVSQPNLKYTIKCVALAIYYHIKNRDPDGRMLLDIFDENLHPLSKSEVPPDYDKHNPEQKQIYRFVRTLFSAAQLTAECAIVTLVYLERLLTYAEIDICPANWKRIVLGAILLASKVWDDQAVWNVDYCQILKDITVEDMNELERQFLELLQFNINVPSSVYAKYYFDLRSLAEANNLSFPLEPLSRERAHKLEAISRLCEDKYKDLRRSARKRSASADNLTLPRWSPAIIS
Cyclin-dependent kinase 4/cyclin D1, sequence (P11802 whole entry): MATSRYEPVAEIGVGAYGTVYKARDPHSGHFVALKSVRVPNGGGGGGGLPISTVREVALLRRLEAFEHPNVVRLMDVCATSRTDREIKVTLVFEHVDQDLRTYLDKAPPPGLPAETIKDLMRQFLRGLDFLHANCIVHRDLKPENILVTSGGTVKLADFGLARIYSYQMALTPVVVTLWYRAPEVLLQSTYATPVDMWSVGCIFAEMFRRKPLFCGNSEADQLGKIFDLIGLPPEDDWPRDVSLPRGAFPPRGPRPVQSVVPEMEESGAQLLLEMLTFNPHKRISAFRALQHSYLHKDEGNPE
Cyclin-dependent kinase 4/cyclin D1, sequence (P24385 whole entry, further chain): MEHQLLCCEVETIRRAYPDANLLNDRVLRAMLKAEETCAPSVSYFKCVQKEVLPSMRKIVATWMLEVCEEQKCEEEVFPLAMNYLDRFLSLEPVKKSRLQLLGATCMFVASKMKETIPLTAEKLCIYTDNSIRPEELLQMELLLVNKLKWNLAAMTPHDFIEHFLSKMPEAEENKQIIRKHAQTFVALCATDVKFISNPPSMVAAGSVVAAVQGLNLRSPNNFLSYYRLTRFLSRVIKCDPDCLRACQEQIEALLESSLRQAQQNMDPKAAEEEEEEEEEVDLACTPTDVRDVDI

In turn, `C=CC(=O)Nc1cc(N(C(=O)NCc2ccccc2)[C@H]2CC[C@H](Nc3ccc(C#N)cn3)CC2)ccc1N1CCN(C)[C@@H](C)C1` registered an IC50 with VCaP [1] of 0.0043 µM.
The same measure, in the same setting: the value for `C=CC(=O)Nc1cc(N(C(=O)NCc2ccccc2)[C@H]2CC[C@H](Nc3ccc(C#N)cn3)CC2)ccc1N1C[C@H]2C[C@@H]1CN2C` was 0.0763 µM.
Turning to `C=CC(=O)Nc1cc(N(C(=O)NCc2ccccc2)[C@H]2CC[C@H](Nc3ccc(C#N)cn3)CC2)ccc1N1CCC(N(C)C(=O)CCOCCOCCOCCOCCNC(=O)CCCC[C@@H]2SC[C@@H]3NC(=O)N[C@@H]32)CC1`, the outcome in assay [2] and in assay [3] was Active.
For `Cn1cc(-n2cnc3c(NCc4nc5cc(Cl)c(Cl)cc5[nH]4)nc(N4CCOCC4)nc32)cn1`, the inhibition result in the assay on VCaP [4] is “inactive”.
For the compound `Cn1cc(-c2ccc(N(C(=O)NCc3ccccc3)[C@H]3CC[C@H](Nc4ccc(C#N)cn4)CC3)cc2)ccc1=O`, the IC50 against CDK8/Cyclin C is above 10 µM; against CDK7/Cyclin H/MNAT1 it was 0.679 µM; against CDK9/cyclin T1, 0.515 µM; in assay [7], above 10 µM; in [8], above 10 µM; against CDK1/Cyclin A, above 10 µM. For the same compound, the IC50 is 0.716 µM against CDK9/Cyclin K; 8.79 µM at CDK6/cyclin D1; 4.86 µM in [9]; 5.07 µM in [10]; 5.28 µM in assay [11]; above 10 µM at CDK1/Cyclin E. Moreover, the result in the assay on VCaP [5] and in the assay with VCaP [6] was inactive.
Consider `Cn1ncc(Cl)c1-c1cc(C(=O)N[C@H](CN)Cc2ccc(F)c(F)c2)oc1Cl`, for which the result with VCaP [12] was Active.

A word on the IC50: it is the concentration at which inhibition is half-maximal. High values mean lower potency, low ones higher potency.
